Test results: ChEMBL document CHEMBL1122016, “Aminotetralins as narcotic antagonists. 2. Synthesis and opiate-related activity of 1-phenyl-3-aminotetralins” (1982)
Activity calls are given as the source filed them. No cut-off for these calls is given here.

Legend:
[1] = species on record: Mus musculus; assay: activity in the mouse hotplate procedure; format: functional
[2] = test system: Monkey; assay: Compound was tested for signs of opiate abstinence at 5 mg/kg dose in monkeys; No effect; format: functional, organism-based; design: dose 5 mg/kg; conditions: Cercopithecidae
[3] = test system: Mus musculus; assay: The Narcotic-antagonistic activity the ability to reverse an ED50 dose of morphine when tested in mice by the tail-flick procedure at the dose of 3 mg/kg (s.c.); format: functional; conditions: sc
Outline: (§1)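 Mouse tail-flick antagonism assay: test agents given subcutaneously as hydrochloride salts of racemic mixtures, each at 30, 10, 3 and 1 mg/kg, against a subcutaneous ED50 dose of morphine. The read-out is percent inhibition, meaning reversal, of the morphine tail-flick response. Testing was performed by an outside laboratory (NIDA).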

[4] = test system: Mus musculus; assay: The Narcotic-antagonistic activity the ability to reverse an ED50 dose of morphine when tested in mice by the tail-flick procedure at the dose of 30 mg/kg (s.c.); format: functional; conditions: sc; outline: as §1
[5] = test system: Mus musculus; assay: The Narcotic-antagonistic activity the ability to reverse an ED50 dose of morphine when tested in mice by the tail-flick procedure at the dose of 1 mg/kg (s.c.); format: functional; conditions: sc; outline: as §1
[6] = test system: Mus musculus; assay: The Narcotic-antagonistic activity the ability to reverse an ED50 dose of morphine when tested in mice by the tail-flick procedure at the dose of 10 mg/kg (s.c.); format: functional; conditions: sc; outline: as §1
[7] = test system: Mus musculus; assay: The ability to reverse an ED50 dose of morphine when tested in mice by the tail-flick procedure at the dose of 1 mg/kg (s.c.) value expressed as narcotic-antagonistic activity; format: functional; outline: as §1
[8] = test system: Mus musculus; assay: The ability to reverse an ED50 dose of morphine when tested in mice by the tail-flick procedure at the dose of 30 mg/kg (s.c.) value expressed as narcotic-antagonistic activity; format: functional; outline: as §1
[9] = test system: Mus musculus; assay: The ability to reverse an ED50 dose of morphine when tested in mice by the tail-flick procedure at the dose of 10 mg/kg (s.c.) value expressed as narcotic-antagonistic activity; format: functional; outline: as §1
[10] = test system: Mus musculus; assay: The ability to reverse an ED50 dose of morphine when tested in mice by the tail-flick procedure at the dose of 3 mg/kg (s.c.) value expressed as narcotic-antagonistic activity; format: functional; outline: as §1

SMILES	ED50 [1]	inhibition in vivo at 3 mg/kg [3]	inhibition in vivo at 1 mg/kg [5]	also measured
CN1CC[C@]23c4c5ccc(O)c4O[C@H]2[C@@H](O)C=C[C@H]3[C@H]1C5.CN1CC[C@]23c4c5ccc(O)c4O[C@H]2[C@@H](O)C=C[C@H]3[C@H]1C5.O=S(=O)(O)O	1.2 mg/kg	–	–	–
CN(CC1CC1)[C@@H]1Cc2ccccc2[C@@H](c2ccccc2)C1	9.1 mg/kg	100%	60%	Activity [2]: inactive; inhibition in vivo at 30 mg/kg [4]: 0%; inhibition in vivo at 10 mg/kg [6]: 54%
CN(CC1CC1)[C@@H]1Cc2ccccc2[C@H](c2ccccc2)C1	6.3 mg/kg	100%	75%	–
COc1ccc2c3c1O[C@H]1[C@@H](O)C=C[C@H]4[C@@H](C2)N(C)CC[C@@]341.O=S(=O)(O)O	7.5 mg/kg	–	–	–
CN(CC1CC1)C1C=C(c2ccccc2)c2ccccc2C1 (stereo unspecified)	> 50 mg/kg	–	–	–
C=CCN1CC[C@]23c4c5ccc(O)c4O[C@H]2C(=O)CC[C@@]3(O)[C@H]1C5.Cl [NALOXONE HYDROCHLORIDE]	–	–	–	AD50 [7]: 0.031 mg/kg; AD50 [8]: 0.031 mg/kg; AD50 [9]: 0.031 mg/kg; AD50 [10]: 0.031 mg/kg
